Active and inactive are the calls of the source. The rule behind the calls is not given here.
Tests used:
HepG2 = test: Increase in transcriptional activity of ROR ligand binding domain expressed in human Hep G2 cells co-transfected with Gal4-DBD by luciferase reporter gene assay; format: cell-based
In short: (§1)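 HepG2 cells transfected for 4 h by calcium phosphate coprecipitation with 100 ng pGal4UAS-luciferase, 50 ng Gal4-LBD receptor vector and 300 ng CMV-β-galactosidase plasmid for normalization. Cells were washed in PBS, then refed with serum-free DMEM/F-12 containing penicillin/streptomycin and compound or 0.1% ethanol vehicle for 20 h. Luciferase read-out was normalized to β-galactosidase. Experiments were repeated at least three times.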

[1] = target: T1, Oxysterols receptor LXR-alpha (Homo sapiens) (UniProt Q13133); test: Increase in transcriptional activity of LXRalpha ligand binding domain expressed in human Hep G2 cells co-transfected with Gal4-DBD by luciferase reporter gene assay; format: cell-based; conditions: HepG2; in short: as §1
T1 sequence (whole entry): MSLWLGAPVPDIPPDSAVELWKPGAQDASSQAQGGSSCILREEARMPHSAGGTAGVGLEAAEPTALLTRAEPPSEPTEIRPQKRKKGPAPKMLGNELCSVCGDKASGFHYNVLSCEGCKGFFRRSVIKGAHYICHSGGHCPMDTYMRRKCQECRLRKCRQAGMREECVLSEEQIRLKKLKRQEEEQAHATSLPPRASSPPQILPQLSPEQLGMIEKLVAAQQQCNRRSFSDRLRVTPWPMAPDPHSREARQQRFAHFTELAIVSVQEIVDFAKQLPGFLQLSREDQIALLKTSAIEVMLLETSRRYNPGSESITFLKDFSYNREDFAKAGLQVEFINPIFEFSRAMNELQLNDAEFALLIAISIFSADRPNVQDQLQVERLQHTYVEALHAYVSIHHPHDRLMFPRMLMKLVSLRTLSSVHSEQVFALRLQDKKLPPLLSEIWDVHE

[2] = target: T2, Peroxisome proliferator-activated receptor alpha (Mus musculus, UniProt P23204); test: (§2) Agonist activity at mouse PPARalpha ligand binding domain expressed in human Hep G2 cells co-transfected with Gal4-DBD by luciferase reporter gene assay; format: cell-based, HepG2
T2 sequence (P23204 whole entry): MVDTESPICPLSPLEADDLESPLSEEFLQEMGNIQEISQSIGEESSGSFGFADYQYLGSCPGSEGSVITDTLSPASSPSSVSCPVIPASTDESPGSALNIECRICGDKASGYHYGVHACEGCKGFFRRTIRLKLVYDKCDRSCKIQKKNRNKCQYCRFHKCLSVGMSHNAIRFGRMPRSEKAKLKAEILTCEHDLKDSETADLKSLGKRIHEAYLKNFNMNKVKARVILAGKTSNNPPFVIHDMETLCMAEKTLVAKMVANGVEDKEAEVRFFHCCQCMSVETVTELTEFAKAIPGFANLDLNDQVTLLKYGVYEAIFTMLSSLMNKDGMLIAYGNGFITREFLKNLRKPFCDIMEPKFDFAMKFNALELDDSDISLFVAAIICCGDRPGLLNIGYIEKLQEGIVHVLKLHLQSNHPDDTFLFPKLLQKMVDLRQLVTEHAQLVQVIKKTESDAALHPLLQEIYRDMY

[3] = target: T3, Peroxisome proliferator-activated receptor alpha (Homo sapiens) (UniProt Q07869); test: Agonist activity at human PPARalpha ligand binding domain expressed in human Hep G2 cells co-transfected with Gal4-DBD by luciferase reporter gene assay; format: cell-based; conditions: HepG2
T3 sequence (whole entry): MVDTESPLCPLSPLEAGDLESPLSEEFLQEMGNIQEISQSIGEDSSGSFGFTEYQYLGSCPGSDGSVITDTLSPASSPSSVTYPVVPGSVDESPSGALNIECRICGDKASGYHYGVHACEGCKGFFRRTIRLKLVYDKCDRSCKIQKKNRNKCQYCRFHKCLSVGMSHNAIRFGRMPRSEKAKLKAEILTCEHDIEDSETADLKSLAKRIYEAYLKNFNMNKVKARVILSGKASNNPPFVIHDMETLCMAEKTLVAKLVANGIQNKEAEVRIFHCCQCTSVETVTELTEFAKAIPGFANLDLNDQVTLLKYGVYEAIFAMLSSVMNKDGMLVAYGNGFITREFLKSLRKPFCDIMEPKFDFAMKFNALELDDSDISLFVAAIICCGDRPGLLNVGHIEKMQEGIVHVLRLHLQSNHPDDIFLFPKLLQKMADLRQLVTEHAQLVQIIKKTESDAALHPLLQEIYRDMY
In short: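 Gal4-LBD fusion vector (50 ng) was co-transfected with pGal4UAS-luciferase (100 ng) and pCMVβ β-galactosidase normalizer (300 ng) into HepG2 cells by calcium phosphate for 4 h. Cells were washed, then given serum-free DMEM/F-12 with ligand or 0.1% ethanol vehicle for 20 h. Luciferase was normalized to β-galactosidase.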

[4] = target: T4, Peroxisome proliferator-activated receptor alpha (Mus musculus) (UniProt P23204); test: as §2; format: cell-based; conditions: HepG2
T4 sequence (whole entry): T2 sequence (P23204 whole entry)

Q: Which results are given for O=C(O)[C@H](Cc1ccccc1)Oc1ccc(-c2ccccc2)cc1?
A: Activity (HepG2): inactive; Activity [1]: inactive; EC50 [2]: 260 nM

Q: With O=C(O)[C@@H](Cc1ccccc1)Oc1ccc(-c2ccccc2)cc1 as the compound, how does the Activity [3] read?
A: inactive

Q: And the Activity [4]?
A: inactive

Reference: ChEMBL document CHEMBL1151755, “Crystal structure of the peroxisome proliferator-activated receptor gamma (PPARgamma) ligand binding domain complexed with a novel partial agonist: a new region of the hydrophobic pocket could be exploited for drug design” (J Med Chem, 2008)
